Source: PubChem BioAssay (several laboratories)
CSC inhib – blocks cancer stem cells; cancer stem cell-like cells viability, luminescence; inhibition, % at 7.5 µM; 300,000 compounds, 1.1% hits; in the data active = inhibition above about 75%; tested in HMLE shEcad cells
Beta apoptosis – beta cell apoptosis inhibition; INS-1E cytokine-induced death, ATP luminescence, 48 h; percent of positive-control rescue, neutral wells zero; protection from apoptosis, % (no concentration beside the values); 300,000 compounds, 0.8% hits; AID 435005;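 active = Every replicate reaches about 75%, or at least half do and their mean reaches it too, limit read from the data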;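 note: 0% = cytokine-treated negative control wells and 100% = positive control rescue; higher means more ATP so stronger rescue from cytokine killing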
Mdm2-MdmX inh – disrupts the human Mdm2-MdmX interaction; 330,000 compounds, 3% hits; SaOS-2 split-luciferase Mdm2/MdmX complementation, luminescence; AID 485346; inhibition, % at 8 µM;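 active = inhibition of at least 50% at 8 µM in the primary screen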
Target sequence (O15151 whole entry, looked up): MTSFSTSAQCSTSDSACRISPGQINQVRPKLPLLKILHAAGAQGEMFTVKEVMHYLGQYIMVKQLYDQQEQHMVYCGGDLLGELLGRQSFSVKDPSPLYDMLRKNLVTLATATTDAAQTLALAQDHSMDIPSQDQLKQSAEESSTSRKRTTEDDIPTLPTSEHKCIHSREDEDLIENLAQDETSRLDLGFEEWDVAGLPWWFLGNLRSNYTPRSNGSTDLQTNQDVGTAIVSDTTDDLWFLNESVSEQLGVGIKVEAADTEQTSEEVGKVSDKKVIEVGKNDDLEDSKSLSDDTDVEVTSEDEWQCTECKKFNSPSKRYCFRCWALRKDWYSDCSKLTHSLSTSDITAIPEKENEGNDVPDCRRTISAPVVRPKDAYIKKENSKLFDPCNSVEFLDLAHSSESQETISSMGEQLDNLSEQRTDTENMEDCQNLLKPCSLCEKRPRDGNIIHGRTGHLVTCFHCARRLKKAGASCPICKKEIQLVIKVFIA
Target sequence (Q00987 whole entry, looked up): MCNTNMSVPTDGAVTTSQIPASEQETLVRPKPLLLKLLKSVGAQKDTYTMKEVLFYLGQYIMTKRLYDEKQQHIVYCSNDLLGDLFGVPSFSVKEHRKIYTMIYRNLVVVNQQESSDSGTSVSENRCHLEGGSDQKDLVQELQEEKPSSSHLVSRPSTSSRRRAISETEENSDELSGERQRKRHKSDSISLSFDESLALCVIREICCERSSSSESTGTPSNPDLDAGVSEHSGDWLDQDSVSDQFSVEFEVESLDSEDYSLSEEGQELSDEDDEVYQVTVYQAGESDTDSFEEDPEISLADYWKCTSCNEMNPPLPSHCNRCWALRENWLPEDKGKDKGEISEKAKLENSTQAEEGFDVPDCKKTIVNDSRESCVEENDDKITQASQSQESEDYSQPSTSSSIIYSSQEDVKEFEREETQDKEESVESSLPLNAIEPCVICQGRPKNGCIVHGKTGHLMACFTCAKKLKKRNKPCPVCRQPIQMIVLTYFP
NLRP3 yeast inh – NALP3 inhibition in yeast | inhibition, % at 10 µM | Yeast reconstituted NLRP3/ASC/caspase-1, beta-gal luminescence, 24 h | 330,000 compounds, 0.39% hits;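 active = inhibition of 50% or more; inactive = inhibition below 50%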;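 note: plate controls were induced DMSO wells for no effect and uninduced yeast grown without galactose for full effect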
Calb FLC – C. albicans growth modulation with fluconazole; C. albicans CaCi-2 (fluconazole-resistant clinical isolate) + fluconazole, Alamar Blue growth, 48 h; growth inhibition, % (test concentration not listed); 300,000 compounds, 0.57% hits; AID 1979;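 active = growth inhibition above about 58% in most replicates, limit read from the data, passing the limit was not always enough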;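 note: all wells also contain fluconazole at 8 µg/ml as a sub-toxic cotreatment; 0% = median of DMSO wells and 100% = median of geldanamycin control wells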
T cruzi repl – blocks replication of Trypanosoma cruzi. T. cruzi beta-gal in NIH3T3, luminescence, 90 h. inhibition, % (no concentration beside the values). 300,000 compounds, 1.4% hits;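 active = mean inhibition across valid replicates above about 55%, limit read from the data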;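 note: signal also drops with host cell toxicity which is not excluded here; 0% = plate median of DMSO wells and 100% = zero luminescence signal; higher percent means less beta-gal luminescence so fewer parasites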
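Read-out: Parasite load inhibition, % | Test system: Mouse NIH/3T3 fibroblasts infected with β-gal-expressing T. cruzi Tulahuen C4 | Amount: 5,000 cells/well | Medium: DMEM, 2% fetal bovine serum | Signal: GalScreen β-gal luminescence, detergent lysis, 60 min | Timing: 3 h attach, ≥90 h co-culture | Also added: Tulahuen C4 trypomastigotes, 5000/well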
Mdm2 MdmX conf – human Mdm2/MdmX binding inhibition, confirmed | shares compounds with Mdm2-MdmX inh | luminescent assay | inhibition, % at 8 µM | 10,000 compounds, 55% hits; in the data active = inhibition above about 40%
Full FLuc ctr – counter-screen for Mdm2/MdmX inhibitors: full-length luciferase; shares compounds with Mdm2-MdmX inh; SaOS-2 full-length luciferase counterscreen, luminescence; inhibition, % at 8 µM; 6,200 compounds, 77% hits; AID 504607;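 active = mean inhibition at 8 µM reaching about 37%, which flags the compound as non-specific, limit read from the data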;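 note: p53-null SaOS-2 cells with luciferase driven by a doxycycline-inducible promoter; compound on cells about two nights before reading with doxycycline added after day one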
An asterisk follows results filed as active; ? = inconclusive; nt = no result given; ! = a repeat was not active. Shown are actives, neighbours in structure and some others; about 5.3% of the full set was active somewhere.

SMILES	CSC inhib	Beta apoptosis	Mdm2-MdmX inh	NLRP3 yeast inh	Calb FLC	T cruzi repl	Mdm2 MdmX conf	Full FLuc ctr
Cc1nsc(Nc2ccc([N+](=O)[O-])cc2)c1C#N	7	39	79*	26	32	-16	55*	89*
COc1ccccc1-c1c(-c2ccc(OCC(=O)NN)cc2O)n[nH]c1C(F)(F)F	27	-7	-19	5	-5	-6	nt	nt
Cc1ccc(S(=O)(=O)CCC(=O)OCC(=O)NCC(=O)Nc2cccc(C)c2C)cc1	1	-4	11	9	-1	-6	nt	nt
CC(C)CCC1(C)NC(=O)N(CC(=O)Nc2ccc3c(c2)OCCO3)C1=O (centres undefined)	6	-7	14	24	nt	nt	nt	nt
CC(C)(C)OC(=O)NCCCCCNC(=O)c1[nH]cnc1C(=O)Nc1ccc(Cl)cc1	58	32	64*	19	nt	nt	36	59*
COc1ccccc1N1Cc2ccccc2C1	16	0	10	12	-1	40	nt	nt
O=C(NCCCCNC(=O)c1ccc(Br)cc1)c1ccc(Br)cc1	-1	-14	77*	10	-1	-17	21	nt
CCC(=O)N(Cc1cc2ccc(C)cc2[nH]c1=O)c1ccccc1OC	-31	-2	4	11	-3	11	nt	nt
COC(=O)c1ccc(-c2ccc(OC)c([C@H]3[C@H]4C=CC[C@@H](C)[C@@H]4C(=O)N3Cc3ccccc3)c2)cc1	21	-10	62*	20	-3	47	45*	46*
O=C(/C=C/c1ccc(O)cc1)c1ccccc1	39	-1	-38	5	1	-1	nt	nt
O=C(Nc1ccccc1C(=O)NCCN1CCOCC1)c1ccc(Cl)cc1Cl	3	0	-17	1	8	-4	nt	nt
CCN(CC)S(=O)(=O)c1ccc(S(=O)(=O)N2CCC(C(=O)NC3CCN(Cc4ccccc4)CC3)CC2)cc1	-13	1	70*	8	-15	20	12	nt
CC(Oc1ccccc1)C(=O)Nc1nc(-c2ccncc2)cs1 (centres undefined)	nt	-3	26	18	nt	nt	nt	nt
COc1ccc(NC(=O)c2cccc3c2C(=O)c2ccc(-c4ccc(F)cc4OCc4ccccc4)cc2S3(=O)=O)cc1	9	0	78*	2	nt	nt	31	nt
N=c1ccn2c(n1)OC1C(O)C(CO)OC12 (centres undefined)	10	11	69*	0	0	-63	72*	46*
O=C(COc1ccc(Cl)cc1Cl)NN=C1c2ccccc2-c2ccccc21	3	-7	82*	5	-3	0	20	nt
COCCNC(=O)C(c1cccnc1)N(Cc1ccccc1)C(=O)Cn1nnc2ccccc21 (centres undefined)	3	-4	-6	10	0	4	nt	nt
CCOc1ccc(CC(C(N)=O)C(N)=O)cc1	1	-6	13	31	4	-3	nt	nt
Cc1cc2c(cc1S(=O)(=O)N1CCN(c3ccc(Cl)cc3)CC1)OCCN2C	11	-7	85*	4	-2	28	4	nt
CN(C)CCCN(Cc1ccccc1)C(=S)Nc1ccc(SC(F)F)cc1	-19	-2	28	7	2	-5	nt	nt
O=C(Nc1ccccc1C(=O)Nc1nnc(C(F)(F)F)s1)c1ccccc1Cl	95*	112*	95*	14	-8	-34	94*	22
CCN(CC)c1ccc(NC(=O)c2cnc3ccccn3c2=O)c(C)c1	0	11	-35	29	-3	?	nt	nt
COc1ccccc1-n1c(SCc2cc(=O)oc3cc(O)ccc23)nc2ccccc2c1=O	35	0	0	9	-1	-4	nt	nt
O=C(NNC(=O)C1CCN(S(=O)(=O)c2cccc(Cl)c2)CC1)C1CC1	3	-7	-7	2	2	-1	nt	nt
Cc1nc([N+](=O)[O-])c(Sc2nc3ccccc3n2C)n1Cc1ccccc1	12	-7	51*	-2	0	13	27	nt
SMILES	CSC inhib	Beta apoptosis	Mdm2-MdmX inh	NLRP3 yeast inh	Calb FLC	T cruzi repl	Mdm2 MdmX conf	Full FLuc ctr
CS(=O)(=O)Nc1ccccc1C(=O)Nc1cc(Cl)cc(Cl)c1	59	64	60*	3	51	-25	92*	28
CCNc1nc(NCC)n2c(SC(C(=O)Nc3cc(Cl)cc(Cl)c3)c3ccccc3)nnc2n1 (centres undefined)	?	3	95*	8	-12	27	-3	nt
CN(C)S(=O)(=O)c1ccc(N2C(=O)CC2(/C=C/c2ccccc2)C(=O)NC2CCCC2)cc1 (centres undefined)	13	5	15	7	-29	9	nt	nt
O=c1[nH]c(/C=C/c2ccc(Br)cc2)nc2ccccc12	13	7	-25	10	-7	7	nt	nt
Cc1cccc(CSc2nnc(-c3cnccn3)n2C)c1	-12	-6	18	18	6	-34	nt	nt
C/C(=N\NC(=O)Cc1ccc(Cl)cc1)c1ccc(F)cc1	-7	-2	4	13	-24	-16	nt	nt
CC1=C(C(=O)N(C)C)C(c2cccs2)NC(=O)N1 (centres undefined)	-10	-5	-1	-12	?	-4	nt	nt
COc1ccc(C(=O)c2c(-c3cccc(C)c3)oc3ccc(N4CCOCC4)cc23)cn1	14	9	18	12	-3	22	nt	nt
COc1ccc(C(NC(C)=O)c2ccc3cccnc3c2O)c(OC)c1 (centres undefined)	45	109*	74*	13	-3	53	71*	31
COc1ccc(N/N=C/c2c(C(=O)O)ccc3ccccc23)cc1	109*	116*	86*	10	2	49	90*	24
Cc1cc(C)n(-c2nc(Nc3ccccc3)nc(-n3nc(C)cc3C)n2)n1	7	3	13	12	-3	-3	nt	nt
O=C(Nc1ccc(NC(=S)NC(=O)C(c2ccccc2)c2ccccc2)cc1)c1ccccc1	49	36	51*	17	11	28	49*	42*
O=C(CSc1ncn[nH]1)Nc1ncc(C(F)(F)F)cc1Cl	-3	nt	-21	3	5	-9	nt	nt
O=C(O)c1sc2ncccc2c1OCc1ccccc1	-12	3	18	7	-8	6	nt	nt
O=C(Nc1cccnc1)c1ccc([N+](=O)[O-])s1	13	78*	52*	10	nt	nt	25	nt
CC(NC(=S)NC1CCCCC1)c1ccc(C(C)(C)C)cc1 (centres undefined)	45	99*	67*	33	-21	42	24	nt
